From ChEMBL document CHEMBL1268899, “Discovery of potent and selective inhibitors of human reticulocyte 15-lipoxygenase-1” (J Med Chem, 2010) come the findings set out here.

Data set [1] can be described thus: Solubility of the compound. Type of data set: physicochemical.
The subject of data set [2] is Radical scavenging activity. Nature of the data set: Antioxidant activity assessed as DPPH free radical scavenging activity at 5 uM. Type of data set: functional.
Data set [3] deals with T1, Polyunsaturated fatty acid lipoxygenase ALOX15 (Homo sapiens, UniProt P16050).
T1 sequence (P16050 whole entry): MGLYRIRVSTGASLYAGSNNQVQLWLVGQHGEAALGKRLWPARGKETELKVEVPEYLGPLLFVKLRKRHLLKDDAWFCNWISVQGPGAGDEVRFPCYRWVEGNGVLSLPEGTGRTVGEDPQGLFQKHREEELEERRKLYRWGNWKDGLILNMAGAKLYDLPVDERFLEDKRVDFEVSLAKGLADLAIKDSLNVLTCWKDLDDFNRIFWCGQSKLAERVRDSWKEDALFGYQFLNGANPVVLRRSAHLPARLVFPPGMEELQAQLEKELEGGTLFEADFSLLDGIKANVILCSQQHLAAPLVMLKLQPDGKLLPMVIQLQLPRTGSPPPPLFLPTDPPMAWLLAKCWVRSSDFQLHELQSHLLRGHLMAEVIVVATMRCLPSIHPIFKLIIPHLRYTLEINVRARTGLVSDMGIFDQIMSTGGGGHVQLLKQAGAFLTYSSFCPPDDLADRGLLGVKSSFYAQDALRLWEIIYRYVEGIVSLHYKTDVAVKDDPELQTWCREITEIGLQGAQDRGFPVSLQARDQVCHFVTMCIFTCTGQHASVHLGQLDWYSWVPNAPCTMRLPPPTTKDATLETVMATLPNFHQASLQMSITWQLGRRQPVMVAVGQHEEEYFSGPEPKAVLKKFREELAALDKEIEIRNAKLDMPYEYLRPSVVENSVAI
Description: Inhibition of human N-terminal His6-tagged reticulocyte 15-lipoxygenase-1 after 15 mins by UV-vis spectrophotometer analysis. The conditions noted are these: for Ki: read-out: Ki(app).

The target in data set [4] is T2, Polyunsaturated fatty acid lipoxygenase ALOX15B (Homo sapiens, UniProt O15296).
T2 sequence (O15296 whole entry): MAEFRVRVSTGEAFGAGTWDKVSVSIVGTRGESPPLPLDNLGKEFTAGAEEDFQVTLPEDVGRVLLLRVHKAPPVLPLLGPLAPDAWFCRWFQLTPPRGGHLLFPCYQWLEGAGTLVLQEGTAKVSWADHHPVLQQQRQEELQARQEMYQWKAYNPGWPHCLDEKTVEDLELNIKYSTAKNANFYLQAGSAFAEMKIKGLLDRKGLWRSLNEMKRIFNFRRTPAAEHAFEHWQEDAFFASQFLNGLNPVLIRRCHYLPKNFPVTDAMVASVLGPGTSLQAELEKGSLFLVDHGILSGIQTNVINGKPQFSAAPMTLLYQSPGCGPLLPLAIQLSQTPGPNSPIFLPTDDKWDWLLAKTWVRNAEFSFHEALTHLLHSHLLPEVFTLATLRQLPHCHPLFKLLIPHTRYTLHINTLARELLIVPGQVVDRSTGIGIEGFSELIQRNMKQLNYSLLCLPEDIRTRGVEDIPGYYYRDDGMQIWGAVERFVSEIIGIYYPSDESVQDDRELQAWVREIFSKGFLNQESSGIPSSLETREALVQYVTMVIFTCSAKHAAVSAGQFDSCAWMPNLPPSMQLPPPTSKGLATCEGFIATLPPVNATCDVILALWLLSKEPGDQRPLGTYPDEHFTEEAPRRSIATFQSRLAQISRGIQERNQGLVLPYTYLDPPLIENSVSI
Nature of the data set: Inhibition of human N-terminal His6-tagged epithelial 15-lipoxygenase-2 after 15 mins by UV-vis spectrophotometer analysis.

Data set [5] concerns the target T3, Polyunsaturated fatty acid lipoxygenase ALOX12 (Homo sapiens, UniProt P18054).
T3 sequence (P18054 whole entry): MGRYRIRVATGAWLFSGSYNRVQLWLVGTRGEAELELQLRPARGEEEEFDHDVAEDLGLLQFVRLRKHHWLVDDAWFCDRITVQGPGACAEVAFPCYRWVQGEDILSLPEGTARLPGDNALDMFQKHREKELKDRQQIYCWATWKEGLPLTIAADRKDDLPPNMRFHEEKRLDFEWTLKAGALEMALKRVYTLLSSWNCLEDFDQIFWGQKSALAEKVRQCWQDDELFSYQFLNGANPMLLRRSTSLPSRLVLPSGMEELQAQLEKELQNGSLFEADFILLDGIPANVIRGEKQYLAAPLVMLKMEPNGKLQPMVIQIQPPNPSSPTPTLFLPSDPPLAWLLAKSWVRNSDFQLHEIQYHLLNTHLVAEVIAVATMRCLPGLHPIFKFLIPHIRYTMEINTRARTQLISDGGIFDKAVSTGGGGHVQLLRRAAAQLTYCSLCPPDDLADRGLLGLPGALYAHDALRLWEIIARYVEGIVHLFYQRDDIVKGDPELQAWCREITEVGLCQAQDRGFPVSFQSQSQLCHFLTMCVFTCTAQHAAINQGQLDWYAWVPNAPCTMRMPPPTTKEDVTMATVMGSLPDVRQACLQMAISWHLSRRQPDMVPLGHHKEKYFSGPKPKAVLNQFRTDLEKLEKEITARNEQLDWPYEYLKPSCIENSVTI
Nature of the data set: Inhibition of human N-terminal His6-tagged platelet 12-lipoxygenase after 15 mins by UV-vis spectrophotometer analysis.

The target of data set [6] is T4, Polyunsaturated fatty acid 5-lipoxygenase (Homo sapiens, UniProt P09917).
T4 sequence (P09917 whole entry): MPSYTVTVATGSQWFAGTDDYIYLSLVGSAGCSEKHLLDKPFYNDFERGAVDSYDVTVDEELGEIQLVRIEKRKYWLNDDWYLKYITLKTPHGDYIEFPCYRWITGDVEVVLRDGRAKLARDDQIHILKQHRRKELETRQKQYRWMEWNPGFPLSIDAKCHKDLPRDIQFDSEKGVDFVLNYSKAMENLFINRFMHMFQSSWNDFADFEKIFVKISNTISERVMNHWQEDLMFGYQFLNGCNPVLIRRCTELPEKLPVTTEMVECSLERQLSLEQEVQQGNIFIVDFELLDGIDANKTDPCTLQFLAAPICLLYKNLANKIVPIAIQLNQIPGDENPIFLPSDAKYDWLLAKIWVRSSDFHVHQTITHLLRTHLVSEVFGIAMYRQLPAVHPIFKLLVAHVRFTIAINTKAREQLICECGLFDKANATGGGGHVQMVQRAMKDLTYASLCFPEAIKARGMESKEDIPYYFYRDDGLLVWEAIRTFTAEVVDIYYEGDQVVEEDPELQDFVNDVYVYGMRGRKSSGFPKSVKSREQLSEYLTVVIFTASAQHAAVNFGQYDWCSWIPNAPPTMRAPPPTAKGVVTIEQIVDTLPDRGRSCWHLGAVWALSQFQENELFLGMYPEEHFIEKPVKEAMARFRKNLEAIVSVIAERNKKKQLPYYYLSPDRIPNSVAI
Nature of the data set: Inhibition of human 5-lipoxygenase after 15 mins by UV-vis spectrophotometer analysis.

Data set [7] in a line: Selectivity ratio of IC50 for ovine COX1 over IC50 for human N-terminal His6-tagged reticulocyte 15-lipoxygenase-1. Summed up: (§1)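 COX inhibition: ~2 μg ovine COX-1 or human COX-2 preincubated 20 min with inhibitor, then added to 0.1 M Tris-HCl pH 8.0, 5 mM EDTA, 2 mM phenol, 1 μM hematin, 100 μM arachidonic acid at 37 °C; oxygen consumption via oxygen electrode; ibuprofen and DMSO as controls.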

The species named for data set [8] is Homo sapiens. Description: Selectivity ratio of IC50 for human COX2 over IC50 for human N-terminal His6-tagged reticulocyte 15-lipoxygenase-1. In outline:
as §1

The species entered for data set [9] is Homo sapiens. Description: Selectivity ratio of IC50 for human N-terminal His6-tagged epithelial 15-lipoxygenase-2 over IC50 for human N-terminal His6-tagged reticulocyte 15-lipoxygenase-1.
The species entered for data set [10] is Homo sapiens. Nature of the data set: Selectivity ratio of IC50 for human N-terminal His6-tagged platelet 12-lipoxygenase over IC50 for human N-terminal His6-tagged reticulocyte 15-lipoxygenase-1.
The species named for data set [11] is Homo sapiens. Nature of the data set: Selectivity ratio of IC50 for human 5-lipoxygenase over IC50 for human N-terminal His6-tagged reticulocyte 15-lipoxygenase-1.
Data set [12] concerns the target T1, Polyunsaturated fatty acid lipoxygenase ALOX15. Nature of the data set: Inhibition of human N-terminal His6-tagged reticulocyte 15-lipoxygenase-1 catalytic site assessed as 15-HPETE formation by Michaelis-Menten equation analysis.
For data set [13] the target is unchanged. Nature of the data set: Inhibition of human N-terminal His6-tagged reticulocyte 15-lipoxygenase-1 allosteric site assessed as 15-HPETE formation by Michaelis-Menten equation analysis.

Activity calls are given as the source filed them. The calls are words filed in the database; no cut-off is given here.

Take `O=C(OCC#CCSc1nnc(-c2cc3ccccc3cc2O)o1)c1ccc(F)cc1`: the solubility result in data set [1] is listed as “Insoluble”.

As for `O=C(OCC#CCSc1nnc(-c2cccc3ccccc23)s1)c1cccs1`, the solubility entry in [1] is on record as “Insoluble”.

Take `O=C(CCC#CCSc1nnc(-c2cccc3ccccc23)o1)c1ccccc1`: in data set [1], the solubility entry was “Insoluble”.

For `O=C(OCC#CCSc1nnc(-c2cccc3ccccc23)o1)c1sc2ccccc2c1Cl`, the result in data set [2] was inactive.

Broadly, the IC50 is the point on the concentration scale where inhibition reaches its midpoint. A high value points to lower potency. Consider `O=C(OCC#CCSc1nnc(-c2ccc(Cl)cc2)o1)c1ccc(F)cc1`, for which the IC50 is < 10 nM in data set [3], > 100000 nM in [4], > 100000 nM in data set [5] and > 75000 nM in [6]. In data set [3], the Ki is < 10 nM. For the same compound, the Ratio IC50 (in data set [7]; in the data set filed under Homo sapiens [8]; in the data set filed under Homo sapiens [9]; in the data set filed under Homo sapiens [10]; in the data set listed under Homo sapiens [11]) was > 7500 in each case.

On to `O=C(OCC#CCSc1nnc(-c2cccc3ccccc23)o1)c1cnc[nH]1`, for which the Ki in [3] stood at 1400 nM; in data set [12] it was 870 nM; in [13], 8100 nM.

As to `O=C(OCC#CCSc1nnc(-c2cccc3ccccc23)o1)c1csc2ccccc12`, the Ki in data set [3] was < 10 nM. Besides, the outcome in data set [2] was inactive.
